Measurements: ChEMBL document CHEMBL3593159, “Identification of 5-nitrofuran-2-amide derivatives that induce apoptosis in triple negative breast cancer cells by activating C/EBP-homologous protein expression” (Bioorg Med Chem, 2015)

Key:
Type in all cases: functional
[1] = tested on: HCC1806; assay: Cytotoxicity against human HCC1806 cells assessed as reduction in cell viability incubated for 3 days by cell-titer-Glo reagent based assay; conditions: HCC1806, 72 h
Summary of the method: (§1)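 Viability by CellTiter-Glo (ATP read-out). Cells plated at 3 × 10³/well in 384-well format overnight, then exposed to compound over a range (0.125–20 µM for initial series) for 3 d in RPMI 1640 with 10% FBS at 37°C, 5% CO₂. IC₅₀ fitted from dose–response curve.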

[2] = tested on: HCC38; assay: Cytotoxicity against human HCC38 cells assessed as reduction in cell viability incubated for 3 days by cell-titer-Glo reagent based assay; conditions: HCC38, 72 h; summary of the method: as §1
[3] = tested on: HCC1143; assay: Cytotoxicity against human HCC1143 cells assessed as reduction in cell viability incubated for 3 days by cell-titer-Glo reagent based assay; conditions: HCC1143, 72 h; summary of the method: as §1

| Compound | IC50 [1] | IC50 [2] | IC50 [3] |
| --- | --- | --- | --- |
| CC(C)Cc1ccccc1NC(=O)c1ccc([N+](=O)[O-])o1 | > 40 µM | – | – |
| O=C(Nc1ccc(N2CCOCC2)c(Br)c1)c1ccco1 | > 40 µM | – | – |
| CC1CCN(c2ccc(NC(=O)c3ccco3)cc2)CC1 | > 40 µM | – | – |
| O=C(Nc1ccc(N2CCCCC2)c(Cl)c1)c1ccc([N+](=O)[O-])o1 | 3.5 µM | 3.8 µM | 4.5 µM |
| O=C(Nc1cc(C(F)(F)F)ccc1Cl)c1ccc([N+](=O)[O-])o1 | 5.1 µM | – | – |
| CCC1CCN(c2ccc(NC(=O)c3ccco3)cc2Cl)CC1 | > 40 µM | – | – |
| O=C(Nc1ccc(Cl)cc1)c1ccc([N+](=O)[O-])o1 | 5.1 µM | – | – |
| O=C(Nc1cccc(OC(F)(F)F)c1)c1ccc([N+](=O)[O-])o1 | 19.6 µM | – | – |
| O=C(Nc1ccc(N2CCOCC2)cc1)c1ccc([N+](=O)[O-])o1 | 1.5 µM | 3.1 µM | 2.3 µM |
| CCc1ccc(NC(=O)c2ccc([N+](=O)[O-])o2)cc1 | 5 µM | – | – |
